{"source": "ChEMBL document CHEMBL1157674", "about": "“Nanomolar affinity, iminosugar-based chemical probes for specific labeling of lysosomal glucocerebrosidase” (Bioorg Med Chem, 2010)", "key": {"[1]": {"experiment": "Inhibition of Agrobacterium sp. beta-glucosidase"}, "[2]": {"experiment": "Displacement of PNPG from almond beta-glucosidase by UV spectroscopy", "set-up": "species or system Prunus dulcis", "outline": "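Almond β-glucosidase with p-nitrophenyl β-D-glucopyranoside (0.2–5 mM) in 0.1 M acetate buffer pH 5.0, 150 µL wells. After 15 min at 37 °C, p-nitrophenol read at 405 nm. Ki derived by varying both inhibitor and substrate concentrations.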"}, "[3]": {"target": "T1, Beta-glucosidase (Homo sapiens, UniProt Q9HCG7)", "T1 sequence (Q9HCG7 whole entry)": "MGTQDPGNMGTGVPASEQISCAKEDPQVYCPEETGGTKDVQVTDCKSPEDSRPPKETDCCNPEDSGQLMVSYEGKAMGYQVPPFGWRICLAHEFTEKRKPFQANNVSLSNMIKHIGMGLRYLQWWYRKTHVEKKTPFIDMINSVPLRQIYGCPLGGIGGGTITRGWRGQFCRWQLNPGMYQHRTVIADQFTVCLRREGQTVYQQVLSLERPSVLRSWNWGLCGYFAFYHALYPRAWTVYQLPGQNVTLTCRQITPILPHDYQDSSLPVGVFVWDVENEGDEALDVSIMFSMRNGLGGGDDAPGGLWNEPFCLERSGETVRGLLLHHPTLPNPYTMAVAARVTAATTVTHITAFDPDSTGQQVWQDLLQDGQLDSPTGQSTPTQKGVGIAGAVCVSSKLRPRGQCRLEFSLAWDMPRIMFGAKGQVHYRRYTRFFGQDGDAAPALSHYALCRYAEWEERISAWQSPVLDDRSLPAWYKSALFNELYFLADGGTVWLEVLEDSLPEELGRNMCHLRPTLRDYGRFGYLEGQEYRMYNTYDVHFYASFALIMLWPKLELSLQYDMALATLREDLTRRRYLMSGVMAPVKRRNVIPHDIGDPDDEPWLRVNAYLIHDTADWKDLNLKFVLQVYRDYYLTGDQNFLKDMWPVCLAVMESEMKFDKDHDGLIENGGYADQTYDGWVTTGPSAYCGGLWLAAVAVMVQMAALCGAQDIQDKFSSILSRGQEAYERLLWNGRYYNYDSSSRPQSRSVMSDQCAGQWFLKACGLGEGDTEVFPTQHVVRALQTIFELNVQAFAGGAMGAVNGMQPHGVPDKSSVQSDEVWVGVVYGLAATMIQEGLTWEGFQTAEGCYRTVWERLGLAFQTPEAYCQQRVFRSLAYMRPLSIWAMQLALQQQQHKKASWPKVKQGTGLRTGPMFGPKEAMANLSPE", "experiment": "Displacement of 4-methylumbelliferyl from non-lysosomal GBA2 by fluorimetry"}, "[4]": {"target": "T2, Lysosomal acid glucosylceramidase (Homo sapiens) (UniProt P04062)", "T2 sequence (whole entry)": "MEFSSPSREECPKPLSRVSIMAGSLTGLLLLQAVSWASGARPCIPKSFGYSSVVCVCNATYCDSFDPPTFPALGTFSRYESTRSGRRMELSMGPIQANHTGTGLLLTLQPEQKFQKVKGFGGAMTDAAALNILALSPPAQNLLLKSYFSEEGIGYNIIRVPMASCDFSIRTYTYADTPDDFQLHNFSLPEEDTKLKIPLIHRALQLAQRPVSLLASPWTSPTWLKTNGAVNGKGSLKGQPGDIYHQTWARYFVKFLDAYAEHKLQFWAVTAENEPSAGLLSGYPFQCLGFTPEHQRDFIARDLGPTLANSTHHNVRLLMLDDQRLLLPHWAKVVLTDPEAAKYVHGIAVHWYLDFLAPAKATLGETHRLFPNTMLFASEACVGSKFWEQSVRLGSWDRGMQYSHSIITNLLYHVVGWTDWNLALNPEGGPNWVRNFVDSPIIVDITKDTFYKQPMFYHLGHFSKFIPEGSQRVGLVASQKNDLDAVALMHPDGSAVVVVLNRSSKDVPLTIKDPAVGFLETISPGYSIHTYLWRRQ", "experiment": "Binding affinity to human GBA at 0.1 to 10 uM by fluorescence assay", "outline": "(§1)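 Ceredase (human placental GBA) photolabeled in 50 µL with probe at 10, 5, 3, 1, 0.5 or 0.1 µM in 50 mM HEPES pH 6.1. UV 366 nm, 30 min, 4 °C. Then CuSO4/TCEP click with fluorescein-N3 for 16 h at 4 °C, denaturation at 95 °C, SDS–PAGE and fluorescence scanning.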"}, "[5]": {"target": "T2, Lysosomal acid glucosylceramidase (Homo sapiens)", "experiment": "Displacement of deoxynojirimycin from human GBA at 5 uM by fluorescence assay", "outline": "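Competition labeling: Ceredase with probe plus 0, 0.5, 5 or 25 µL of 1 mM deoxynojirimycin stock in 50 µL, 50 mM HEPES pH 6.1. UV irradiation at 366 nm for 30 min at 4 °C, then fluorescein-N3 click and SDS–PAGE fluorescence read-out.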"}, "[6]": {"target": "T3, Lysosomal acid glucosylceramidase (Homo sapiens, UniProt P04062)", "T3 sequence (P04062 whole entry)": "T2 sequence (whole entry)", "experiment": "Displacement of 4-methylumbelliferyl from human GBA by fluorimetry"}, "[7]": {"target": "T2, Lysosomal acid glucosylceramidase (Homo sapiens)", "experiment": "Binding affinity to human GBA at 0.1 uM by fluorescence assay", "outline": "as §1"}, "[8]": {"target": "T2, Lysosomal acid glucosylceramidase (Homo sapiens)", "experiment": "Binding affinity to GBA in human HeLa cell extract at 3 uM by fluorescence assay", "format": "cell-free", "outline": "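300 ng Ceredase with increasing HeLa cell lysate (0.5 mg/mL stock; 0–40 µL) in 50 mM HEPES pH 6.1 with probe. UV 366 nm, 30 min, 4 °C. Then fluorescein-N3 click, SDS–PAGE, fluorescence scan and silver stain. Lysate prepared from 2.5×10^5 PBS-washed cells by detergent extraction; protein measured by BCA.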"}, "[9]": {"target": "T2, Lysosomal acid glucosylceramidase (Homo sapiens)", "experiment": "Binding affinity to human GBA at 10 uM by fluorescence assay", "outline": "as §1"}, "[10]": {"test_system": "Prunus dulcis", "experiment": "Binding affinity to almond beta-glucosidase at 40 uM after 30 mins by fluorescence assay", "outline": "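Almond β-glucosidase from a 1 mg/mL stock, with probe added from a 1 mM stock in 5% DMSO/water, in 50 mM HEPES, 150 mM NaCl, pH 7.4. UV irradiation at 366 nm for 30 min at 4 °C; a non-irradiated control was kept dark. Then CuSO4/TCEP click with fluorescein-N3 for 1 h at rt. SDS–PAGE, fluorescence scan, then silver stain.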"}, "[11]": {"test_system": "Prunus dulcis", "experiment": "Binding affinity to almond beta-glucosidase expressed in Escherichia coli BL21 (DE3) at 100 uM by fluorescence assay", "outline": "(§2)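 E. coli BL21(DE3) lysate (1 mg/mL protein by BCA) spiked with varying amounts of almond β-glucosidase. Probe added as 4 or 10 µL of a 1 mM stock in 100 µL, in HEPES/NaCl pH 7.4. Photolabeling at 366 nm, 30 min, 4 °C, then fluorescein-N3 click. SDS–PAGE with fluorescence scan and silver stain.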"}, "[12]": {"test_system": "Prunus dulcis", "experiment": "Binding affinity to almond beta-glucosidase expressed in Escherichia coli BL21 (DE3) at 40 uM by fluorescence assay", "outline": "as §2"}}, "note": "The source made the active and inactive calls. The rule behind the calls is not given here."}
{"smiles": "CN(C)c1cccc2c(S(=O)(=O)NC[C@H]3N[C@H](CO)[C@@H](O)[C@@H]3O)cccc12", "values": [{"measurement": "Ki", "setting": "[1]", "result": 0.002, "unit": "µM"}]}
{"smiles": "C#CCOc1ccc(C(=O)CCC(=O)NCCCN2C[C@H](O)[C@@H](O)[C@H](O)[C@H]2CO)cc1", "values": [{"measurement": "Ki", "setting": "[2]", "result": 6.4, "unit": "µM"}, {"measurement": "IC50", "setting": "[3]", "result": 0.075, "unit": "µM"}, {"measurement": "Activity", "setting": "[4]", "result": "inactive"}, {"measurement": "Activity", "setting": "[5]", "result": "Active"}, {"measurement": "IC50", "setting": "[6]", "result": 1.65, "unit": "µM"}]}
{"smiles": "C#CCOc1ccc(C(=O)c2ccc(C(=O)NCCCN3C[C@H](O)[C@@H](O)[C@H](O)[C@H]3CO)cc2)cc1", "values": [{"measurement": "Ki", "setting": "[2]", "result": 1.3, "unit": "µM"}, {"measurement": "IC50", "setting": "[3]", "result": 0.02, "unit": "µM"}, {"measurement": "Activity", "setting": "[5]", "result": "Active"}, {"measurement": "Activity", "setting": "[7]", "result": "inactive"}, {"measurement": "Activity", "setting": "[8]", "result": "Active"}, {"measurement": "Activity", "setting": "[9]", "result": "Active"}, {"measurement": "IC50", "setting": "[6]", "result": 0.35, "unit": "µM"}]}
{"smiles": "C#CCOc1ccc(C(=O)c2ccc(O[C@@H]3O[C@H](CO)[C@@H](O)[C@H](O)[C@H]3O)cc2)cc1", "values": [{"measurement": "Ki", "setting": "[2]", "result": 588, "unit": "µM"}, {"measurement": "Activity", "setting": "[10]", "result": "Active"}, {"measurement": "Activity", "setting": "[5]", "result": "Active"}, {"measurement": "Activity", "setting": "[7]", "result": "inactive"}, {"measurement": "Activity", "setting": "[9]", "result": "Active"}, {"measurement": "Activity", "setting": "[11]", "result": "Active"}, {"measurement": "Activity", "setting": "[12]", "result": "Active"}]}
{"smiles": "OC[C@H]1NC[C@H](O)[C@@H](O)[C@@H]1O", "note": "[DUVOGLUSTAT]", "values": [{"measurement": "Ki", "setting": "[2]", "result": 167, "unit": "µM"}]}
{"smiles": "C#CCOc1ccc(C(=O)c2ccc(O)cc2)cc1", "values": [{"measurement": "Activity", "setting": "[11]", "result": "Active"}]}
